An excerpt weighted towards active compounds, which were near 3.2% of everything screened.
zfTRPN1 agonist: agonists of zebrafish TRPN1 channel. HEK293 zebrafish TRPN1-YFP, Fluo-8 calcium fluorescence; 100% = response to 87 µM carbachol. activation, % at 3 µM. 0.18% of 220,000 active;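 active = activation above its plate's cutoff, the mean activation of test wells on that plate plus 3 SD, cut at about 19% in these data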;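 note: 0% = DMSO alone and 100% = 87 µM carbachol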
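Material – zebrafish TRPN1-YFP in HEK293 cells · Doses – 3 µM single point · Schedule – dye 1 h 37 °C plus 30 min RT · Signal – Fluo-8 calcium fluorescence, excitation 470-495 nm, emission 515-575 nm · Read-out – % activation versus carbachol response · Control set – carbachol high, DMSO low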
GPR7 antagonist: antagonists of human GPR7 (neuropeptides B/W receptor 1). GPR7-expressing cells, fluorescence antagonist assay. inhibition, % at 4.4 µM. 1.1% of 290,000 active. AID 1861; in the data active = inhibition above about 16%, passing the limit was not always enough;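 note: cells stimulated with the agonist NPW; 0% = agonist with vehicle and 100% = vehicle without agonist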
Target sequence (P48145 whole entry, looked up): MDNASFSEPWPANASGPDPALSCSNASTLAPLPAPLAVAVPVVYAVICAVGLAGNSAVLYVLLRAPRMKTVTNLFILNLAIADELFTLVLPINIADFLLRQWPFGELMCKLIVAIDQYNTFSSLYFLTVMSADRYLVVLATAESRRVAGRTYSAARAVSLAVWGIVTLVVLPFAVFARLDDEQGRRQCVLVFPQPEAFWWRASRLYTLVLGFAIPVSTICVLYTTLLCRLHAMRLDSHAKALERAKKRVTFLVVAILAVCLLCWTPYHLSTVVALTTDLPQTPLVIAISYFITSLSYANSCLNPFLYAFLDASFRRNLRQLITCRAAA
OX1R antag-1: blocks the human orexin 1 receptor; O43613; CHO/OX1R cells, Fluo-8 calcium fluorescence, orexin A; inhibition, % at 5 µM; 0.43% of 330,000 active;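 active = inhibition above its plate's threshold, mean inhibition of all tested compounds on the plate plus 3 SD, cut at about 37% in these data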;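 note: 0% = orexin A challenge wells and 100% = SB-334867-A antagonist wells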
CHO parental Ca: signal in parental CHO cells, OX1R antagonist counter-screen. parental CHO-K1, ATP-induced calcium, Fluo-8 fluorescence. inhibition, % at 5.6 µM. 0.63% of 330,000 active. AID 463079;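 active = inhibition above that plate's mean sample inhibition plus 3 SD, cut at about 26% in these data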;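 note: 0% = ATP-challenged DMSO wells and 100% = DMSO wells without ATP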
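Assay system – parental CHO cells · Reagent – ATP stimulus · Detection – intracellular calcium via Fluo-8 no-wash fluorescent dye · Evaluation – percent inhibition of ATP-evoked calcium rise, normalized to controls · Controls – ATP wells versus no-ATP DMSO wells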
TRPML3 ag: human mucolipin-3 channel agonism. HEK293 TRPML3-YFP, Fluo-8 calcium fluorescence; 100% = the carbachol control signal. activation, % at 3 µM. 0.29% of 220,000 active;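 active = activation above its plate's cutoff, the mean activation of the plate's test wells plus 3 SD, cut at about 12% in these data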;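 note: 0% = DMSO only wells and 100% = carbachol wells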
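Test system: HEK293 cells stably carrying human TRPML3-YFP; Doses: single dose, 3 µM final nominal compound, 0.3% DMSO final; Schedule: dye loading 1 h 37 °C then 30 min ambient, 125 s read; Technique: Fluo-8 calcium fluorescence; Benchmarks: high control carbachol 87 µM, low control DMSO.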
OX1R antag-2: antagonists of human orexin 1 receptor (OX1R); inhibition, % at 6.6 µM; OX1R-expressing cells, FRET antagonist read-out; 1.8% of 330,000 active; in the data active = inhibition mostly above about 38%, no sharp cut-off; inactive = mostly below about 40%;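 note: 0% = agonist challenge alone and 100% = reference antagonist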
OX1R HTRF confirm: confirmation of human orexin 1 receptor antagonists, HTRF format; 49% of 1,800 active; OX1R-expressing cells, HTRF antagonist assay; shares compounds with OX1R antag-2; inhibition, % at 6.6 µM; in the data active = inhibition above about 55%;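 note: CHO cells expressing OX1R stimulated with orexin A at about EC80; 0% = agonist challenge alone and 100% = reference antagonist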
CHO-K1 HTRF: counter-screen for OX1R antagonists: effect in parental CHO-K1 cells. shares compounds with OX1R antag-2. HTRF counterscreen. inhibition, % at 6.6 µM. 48% of 1,800 active; in the data active = inhibition above about 17%;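 note: 0% = agonist challenge with vehicle and 100% = vehicle alone without agonist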
The depositor's hits bear a star; · = not tested or not shown; + = active, no number.

SMILES	zfTRPN1 agonist	GPR7 antagonist	OX1R antag-1	CHO parental Ca	TRPML3 ag	OX1R antag-2	OX1R HTRF confirm	CHO-K1 HTRF
CS(=O)(=O)N1CCc2cc(NC(=O)c3ccc(Cl)cc3Cl)ccc21	3	-4	-23	2	2	9	·	·
O=C(O)/C=C/C(=O)Nc1ccc(C(=O)c2ccccc2)cc1	0	1	9	0	0	1	·	·
OCc1cn(-c2ccccc2)nc1-c1cc2ccccc2o1	0	-2	-13	0	1	81*	35	12
COc1ccc(Cl)cc1NC(=S)NCCSc1ccc(C)cc1	0	-5	-40	-22	0	14	·	·
CCOC(=O)c1cccc(NC(=O)c2ccc(-n3cnnn3)cc2)c1	·	·	5	-7	·	14	·	·
Cn1c2ccc(F)cc2c2nc3ccccc3nc21	·	-22	17	-12	·	87*	91*	-4
CC(=O)NN1C(=O)c2ccc3c4c(ccc(c24)C1=O)C(=O)N(NC(C)=O)C3=O	·	10	-15	-3	·	83*	69*	174*
CCOc1ccc(OCC(=O)c2c(O)c3ccccc3oc2=O)cc1	0	6	-8	5	0	79*	16	-11
N#CCCn1c2ccccc2c2nc3ccccc3nc21	0	-16	2	-15	0	77*	84*	1
CC(C)c1nn2c(N)c(/C=C3\C=Nc4ccccc43)c(=O)nc2s1	0	-21	2	-11	0	82*	66*	9
CCOc1ccccc1N1CCN(Cc2c(C)n(C)n(-c3ccccc3)c2=O)CC1	-1	2	-32	-19	0	10	·	·
CCN=C(N/N=C/c1ccc([N+](=O)[O-])cc1)SC	2	18	-26	5	1	88*	37	51*
COc1ccc(-c2nn(-c3ccccc3)cc2C(=O)NC2CC2)cc1	·	·	-7	-10	·	11	·	·
COc1ccc2[nH]c3c(=O)n(CCCC(=O)NC4CCC(C)CC4)c(=S)[nH]c3c2c1 (stereo unspecified)	·	-2	-2	-16	·	0	·	·
Cc1cc(NC(=O)c2ccc(Cl)cc2)c(C)cc1O	0	-4	-5	-9	0	11	·	·
CCN(CC)CCNc1cc(C)nc2c1C(=O)C(=O)C=C2N1CCCCC1	0	-7	-20	-18	-1	83*	47	76*
Cn1c(=O)c(C(=O)CN2CC(=O)Nc3ccccc32)c(N)n(Cc2ccccc2)c1=O	-1	-12	-18	-12	1	14	·	·
Cc1ccccc1Sc1ccc([N+](=O)[O-])cn1	·	·	8	1	·	7	·	·
Nc1nonc1-n1nnc(C(=O)N/N=C/c2cccs2)c1-c1ccc2c(c1)OCO2	·	-17	-31	-22	·	15	·	·
O=C(c1ccc([N+](=O)[O-])cc1[N+](=O)[O-])N1CCCC1	2	-4	-15	1	0	112*	41	46*
NC(=O)C1CCN(c2nc(-c3cccnc3)cs2)CC1	·	·	-16	-10	·	25	·	·
Cc1ccc(C(=O)c2coc3ccc(O)cc23)cc1	·	-9	·	·	·	·	·	·
CCOC(=O)CN1C=C(c2ccc3ccccc3n2)C(C[N+](=O)[O-])c2ccccc21 (stereo unspecified)	1	-9	-20	-21	0	117*	55*	67*
CC(C)Cc1cc(C(=O)N2CCCC(CO)(Cc3ccc(F)cc3)C2)no1 (stereo unspecified)	·	18	-25	-26	·	5	·	·
O=[N+]([O-])c1ccc(N/N=C2\CC3CC=CC23)c([N+](=O)[O-])c1 (stereo unspecified)	-1	-10	12	23	1	82*	26	19*
SMILES	zfTRPN1 agonist	GPR7 antagonist	OX1R antag-1	CHO parental Ca	TRPML3 ag	OX1R antag-2	OX1R HTRF confirm	CHO-K1 HTRF
COc1cc(CN(C2CCCCC2)S(=O)(=O)c2ccc(S(=O)(=O)N(C)C3CCCCC3)cc2)cc(OC)c1OC	0	10	-25	-22	1	5	·	·
Cc1[nH]c2ccccc2c1/C=C(\C#N)C(=O)NCc1ccccc1	0	3	8	0	1	6	·	·
Cc1nc(Cl)sc1C(=O)Nc1ccccc1	1	1	1	-2	0	17	·	·
CC(C)CN(C(=O)c1cc([N+](=O)[O-])cc([N+](=O)[O-])c1)C1CCS(=O)(=O)C1 (stereo unspecified)	·	·	-6	-6	·	91*	70*	50*
COc1cc(CN(C)Cc2cc(=O)oc3cc(C)c(Cl)cc23)ccc1OC(F)F	·	-1	-31	-17	·	30	·	·
COc1cc2c(cc1OC)-c1cc3ccc4c(c3c[n+]1CC2)OCO4	4	2	0	-6	1	79*	54	75*
CC1CCN(c2ccccc2NC(=O)c2cc([N+](=O)[O-])ccc2N2CCOCC2)CC1	·	-14	-27	-25	·	14	·	·
CCNc1ccc(C(=O)OCC(=O)N2CCCC2)cc1[N+](=O)[O-]	·	3	-18	-4	·	140*	34	56*
O=C(O)CNC(=O)CCN1C(=O)c2ccccc2C1=O	0	-4	7	-5	1	6	·	·
O=C(NCCCN1CCOCC1)C(=O)N/N=C/c1ccc2c(c1)OCO2	-2	-4	-11	-6	0	34	·	·
Cc1ccnc(Sc2ccc([N+](=O)[O-])cn2)n1	2	-10	-3	-3	1	77*	71*	71*
CC(=O)Nc1ccc(Nc2ccc3nonc3c2[N+](=O)[O-])cc1	0	-8	-4	-1	0	+	55*	93*
Oc1ccc(N=Nc2ccc3c(c2)OCCO3)c(O)c1	0	-12	-7	6	0	14	·	·
Cc1ccc(C(=O)Nc2ccccc2N2CCCC2)s1	·	·	-30	-23	·	-2	·	·
Nc1ccc(S(=O)(=O)N2CCCC2C(=O)O)cc1 (stereo unspecified)	2	0	-1	-9	0	17	·	·
COc1cccc(/C=C2/SC(=S)N(CC(=O)NNC(=O)c3ccccc3OC)C2=O)c1	·	-2	-7	-6	·	86*	96*	3
CCN(CC)CCNC(=O)C(=O)NCC1OCCN1S(=O)(=O)c1ccc([N+](=O)[O-])cc1 (stereo unspecified)	0	3	-6	1	0	92*	41	64*
O=C(NCc1ccco1)Nc1ccc2nsnc2c1	1	-4	-15	-3	1	96*	25	1
O=C1N=C(N2C=CC(=C3C=CNC=C3)C=C2)/C(=C/N=NC(=O)c2ccccc2O)S1	·	2	-11	-12	·	108*	68*	109*

Assay outcomes from PubChem.
